# Results from ChEMBL document CHEMBL2203121, “DNA cleavage induced by antitumor antibiotic leinamycin and its biological consequences” (Bioorg Med Chem, 2012).
# Active and inactive are the calls of the source. The calls are words filed in the database; no cut-off is given here.
# Experiments:
# [1] = Cytotoxicity against chinese hamster NER-mutant UV135 cells assessed as cell survival by clonogenic survival assay; type: functional, cell-based; conditions: Cricetulus griseus
# Summary of the method: (§1)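 CHO lines from repair-proficient and repair-mutant backgrounds, grown in RPMI1640 with 10% FCS. Cells plated in triplicate at 400 cells/well and dosed 24 h later with a range of leinamycin concentrations. Colonies grew 14 days and were stained with 1% methylene blue in 50% ethanol. Dye was eluted in isopropanol with 0.4 M HCl and read at 595 nm for relative survival.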
# [2] = system: CHO-AA8; assay: Ratio for chinese hamster AA8 cells to chinese hamster BER-mutant EM9 cells; type: functional, Cricetulus griseus
# [3] = system: Nucleic Acid; assay: Induction of DNA cleavage in 32P-labeled oligomer duplex Sp25 DNA up to 24 hrs by PAGE analysis without hot piperidine treatment; type: nucleic-acid assay
# Summary of the method: (§2)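 5'-32P-end-labelled, gel-purified Sp25 duplex (100 fmol) was incubated with leinamycin at 37°C in 20 mM Tris-HCl pH 7.6, 20 mM NaCl, 1 mM DTT, with no piperidine step. Unreacted drug was removed on a G-10 column. Fragments were resolved on 16% urea-PAGE and quantified by phosphorimaging.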
# [4] = system: Nucleic Acid; assay: Induction of DNA cleavage in 32P-labeled oligomer duplex Sp25 DNA at 2 ug/ml to 100 ug/ml after 24 hrs by PAGE analysis without hot piperidine treatment; type: nucleic-acid assay; summary of the method: as §2
# [5] = Cytotoxicity against human MiaPaCa cells assessed as potentiation of methoxyamine-mediated cytotoxicity by MTT assay; type: functional, cell-based; conditions: MIA PaCa-2
# Summary of the method: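 MiaPaCa cells in RPMI1640 with 10% FCS were given leinamycin alone or combined with methoxyamine, a BER inhibitor, tested alone up to 25 mM. Survival was measured by MTT, reading solubilised formazan at 595 nm, in triplicate with ±SE.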
# [6] = system: Nucleic Acid; assay: Induction of DNA cleavage in 32P-labeled oligomer duplex Sp25 DNA after 8 hrs by PAGE analysis with hot piperidine treatment; type: nucleic-acid assay
# Summary of the method: (§3)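 5'-32P-end-labelled, gel-purified Sp25 duplex (100 fmol) was incubated with leinamycin at 37°C in 20 mM Tris-HCl pH 7.6, 20 mM NaCl, 1 mM DTT. Drug was removed on a G-10 column, then DNA was heated 30 min in 1 M piperidine. Products were run on 16% urea-PAGE and quantified by phosphorimaging.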
# [7] = Cytotoxicity against chinese hamster NER-mutant UV5 cells assessed as cell survival by clonogenic survival assay; type: functional, cell-based; conditions: Cricetulus griseus; summary of the method: as §1
# [8] = system: CHO-AA8; assay: Cytotoxicity against chinese hamster AA8 cells assessed as cell survival by clonogenic survival assay; type: functional, cell-based; conditions: Cricetulus griseus; summary of the method: as §1
# [9] = Cytotoxicity against human MiaPaCa cells by MTT assay; type: functional, cell-based; conditions: MIA PaCa-2
# Summary of the method: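 MiaPaCa cells in RPMI1640 with 10% FCS were exposed to leinamycin. Viability was read by MTT reduction to formazan, with absorbance of solubilised formazan at 595 nm. Survival was determined in triplicate with ±SE.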
# [10] = Cytotoxicity against chinese hamster NER-mutant UV41 cells assessed as cell survival by clonogenic survival assay; type: functional, cell-based; conditions: Cricetulus griseus; summary of the method: as §1
# [11] = system: Nucleic Acid; assay: Induction of DNA cleavage in 32P-labeled oligomer duplex Sp25 DNA at 2 ug/ml to 100 ug/ml after 24 hrs by PAGE analysis followed by hot piperidine treatment; type: nucleic-acid assay; summary of the method: as §3
# [12] = system: Xrs-5; assay: Cytotoxicity against chinese hamster kU86-mutant Xrs-5 cells assessed as cell survival by clonogenic survival assay; type: functional, cell-based; conditions: Cricetulus griseus; summary of the method: as §1
# [13] = species: Cricetulus griseus; assay: Cytotoxicity against chinese hamster BER-mutant EM9 cells assessed as cell survival by clonogenic survival assay; type: functional, cell-based; summary of the method: as §1
# [14] = system: Nucleic Acid; assay: Inhibition of Leinamycin-induced strand breaks in 32P-labeled 25-bp oligomer duplex Sp25 DNA after 24 hrs by PAGE analysis followed by hot piperidine treatment; type: nucleic-acid assay
# Summary of the method: (§4)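 5'-32P-end-labeled duplex Sp25 (100 fmol), gel-purified, incubated at 37°C for 24 h with leinamycin, Fe(II)-bleomycin or 1 mM MMS plus increasing methoxyamine in 20 mM Tris–HCl pH 7.6, 20 mM NaCl, 1 mM DTT; drug removed on Sephadex G-10; then 1 M piperidine, 90°C, 30 min; 16% urea–acrylamide gel, PhosphorImager quantification.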
# [15] = Potentiation of leinamycin-induced cytotoxicity in human MiaPaCa cells by MTT assay; type: functional
# Summary of the method: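 MiaPaCa cells grown in RPMI1640 with 10% FCS, exposed to methoxyamine (up to 25 mM), leinamycin or both; viability by MTT reduction, formazan solubilized and read at 595 nm; triplicate determinations, bars ±SE.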
# [16] = system: Nucleic Acid; assay: Inhibition of bleomycin-induced strand breaks in 32P-labeled 25-bp oligomer duplex Sp25 DNA at 1 mM after 24 hrs by PAGE analysis followed by hot piperidine treatment; type: nucleic-acid assay; summary of the method: as §4
# [17] = system: Nucleic Acid; assay: Inhibition of bleomycin-induced strand breaks in 32P-labeled 25-bp oligomer duplex Sp25 DNA at 1 mM by PAGE analysis without hot piperidine treatment; type: nucleic-acid assay
# Summary of the method: (§5)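 5'-32P-end-labeled Sp25 duplex (100 fmol) exposed at 37°C for 24 h to leinamycin, Fe(II)-bleomycin or 1 mM MMS with rising methoxyamine levels in 20 mM Tris–HCl pH 7.6, 20 mM NaCl, 1 mM DTT; unreacted drug removed by Sephadex G-10; no piperidine step; denaturing 16% urea–acrylamide gel, PhosphorImager scan.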
# [18] = system: Nucleic Acid; assay: Inhibition of Leinamycin-induced strand breaks in 32P-labeled 25-bp oligomer duplex Sp25 DNA at 1mM by PAGE analysis followed by hot piperidine treatment; type: nucleic-acid assay; summary of the method: as §4
# [19] = system: Nucleic Acid; assay: Inhibition of methyl methanesulfonate-induced strand breaks in 32P-labeled 25-bp oligomer duplex Sp25 DNA at 1 mM by PAGE analysis without hot piperidine treatment; type: nucleic-acid assay; summary of the method: as §5
# [20] = system: Nucleic Acid; assay: Inhibition of methylmethanesulfonate-induced strand breaks in 32P-labeled 25-bp oligomer duplex Sp25 DNA at 1 mM after 24 hrs by PAGE analysis followed by hot piperidine treatment; type: nucleic-acid assay; summary of the method: as §4
# [21] = system: Nucleic Acid; assay: Inhibition of leinamycin-induced strand breaks in 32P-labeled 25-bp oligomer duplex Sp25 DNA at 1mM after 24 hrs by PAGE analysis without hot piperidine treatment; type: nucleic-acid assay; summary of the method: as §5
# [22] = system: Nucleic Acid; assay: Inhibition of Leinamycin-induced strand breaks in 32P-labeled 25-bp oligomer duplex Sp25 DNA after 24 hrs by PAGE analysis without hot piperidine treatment; type: nucleic-acid assay; summary of the method: as §5
smiles,measurement,setting,value
C/C1=C\[C@@H](O)C(=O)/C=C/C=C\c2csc(n2)[C@@H](C)NC(=O)C[C@@]2(CC1)[S+]([O-])SC(=O)[C@]2(C)O (some centres not stated) [LEINAMYCIN],IC50,[1],2 ng/mL
same,Ratio,[2],>3
same,Activity,[3],Active
same,Activity,[4],Dose-dependent effect
same,IC50,[5],0.015 µg/mL
same,Activity,[6],Active
same,IC50,[7],3 ng/mL
same,IC50,[8],0.01 µg/mL
same,IC50,[9],0.04 µg/mL
same,IC50,[10],3 ng/mL
same,Activity,[11],Dose-dependent effect
same,Activity,[12],Active
same,Activity,[13],Active
CON [METHOXYAMINE],Activity,[14],Active
same,fold change (FC),[15],2.5
same,Activity,[16],inactive
same,Activity,[17],inactive
same,Activity,[18],inactive
same,Activity,[19],inactive
same,Activity,[20],inactive
same,Activity,[21],inactive
same,Activity,[22],Active
